Assay results reported in ChEMBL document CHEMBL1158758, “Cassane- and norcassane-type diterpenes from Caesalpinia crista of Indonesia and their antimalarial activity against the growth of Plasmodium falciparum” (J Nat Prod, 2005).

System: Plasmodium falciparum
Assay: Antimalarial activity against Plasmodium falciparum FCR3/A2
Type: functional, organism-based
Settings: FCR-3
Method in brief: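 P. falciparum FCR-3/A2 clone cultured in vitro in 24-well plates across a wide concentration range of each compound. Compounds held as 10^-2 M DMSO stocks at -20 °C (stock, not final). Daily blood smears tracked parasite growth. IC50 (50% growth inhibition vs untreated control) came from linear regression of concentration–response data.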

IC50 [µM]	Structure (SMILES)
6.5	COC(=O)[C@@H]1c2ccoc2C[C@H]2[C@H]1C[C@H](OC(C)=O)[C@@]1(O)C(C)(C)CC[C@H](OC(C)=O)[C@]21C [CAESALPININ E]
0.8	CC(=O)O[C@H]1CCC(C)(C)[C@]2(O)C[C@@H]3OC(=O)[C@@H]4c5ccoc5C[C@@H]([C@@H]34)[C@@]12C [CAESALMIN B]
0.2	C=C1c2ccoc2C[C@H]2[C@H]1CC[C@@]1(O)C(C)(C)[C@H](OC(C)=O)[C@H](OC(C)=O)[C@H](OC(C)=O)[C@]21C
0.098	CC(=O)O[C@H]1CC(C)(C)[C@]2(O)CCc3c(cc4occc4c3C)[C@@]2(C)[C@H]1OC(C)=O
0.76	C=C1c2ccoc2C[C@H]2[C@H]1CC[C@@]1(O)C(C)(C)[C@H](OC(C)=O)C[C@H](OC(C)=O)[C@]21C [CAESALPININ C]
0.26	CC(=O)O[C@H]1C[C@@H](OC(C)=O)C(C)(C)[C@]2(O)CC[C@H]3C(=O)c4ccoc4C[C@@H]3[C@@]12C [NORCAESALPININ B]
> 10	CC1(C)CC[C@H](O)[C@]2(C)[C@H]3Cc4occc4[C@H]4C(=O)O[C@@H](C[C@@]12O)[C@@H]43 [CAESALMIN G]
0.8	CC(=O)O[C@H]1CCC(C)(C)[C@]2(O)[C@@H](OC(C)=O)[C@@H]3OC(=O)[C@@H]4c5ccoc5C[C@@H]([C@@H]34)[C@@]12C [CAESALPININ D]
0.8	CC(=O)O[C@H]1CC(C)(C)[C@]2(O)CC[C@H]3C(=O)c4ccoc4C[C@@H]3[C@@]2(C)[C@H]1OC(C)=O [NORCAESALPININ A]
2	CC(=O)O[C@H]1[C@@H](OC(C)=O)C(C)(C)[C@]2(O)CC[C@H]3C(=O)c4ccoc4C[C@@H]3[C@@]2(C)[C@H]1OC(C)=O [3-O-ACETYLNORCAESALPININ A]
0.65	COC(=O)[C@@H]1c2ccoc2C[C@H]2[C@H]1C[C@H](OC(C)=O)[C@@]1(O)C(C)(C)CCC(=O)[C@]21C [CAESALPININ F]
0.09	CC(=O)O[C@H]1CCC(C)(C)[C@]2(O)C[C@H](O)[C@H]3C(=O)c4ccoc4C[C@@H]3[C@@]12C [NORCAESALPININ E]
4	CC(=O)O[C@H]1C[C@@H](OC(C)=O)C(C)(C)[C@]2(O)CCc3c(cc4occc4c3C)[C@@]12C [CAESALDEKARINE]
6.5	CC(=O)O[C@H]1[C@@H](OC(C)=O)C(C)(C)[C@]2(O)CCc3c(cc4occc4c3C)[C@@]2(C)[C@H]1OC(C)=O

Structure (SMILES)	IC50 [µM]
CC(=O)O[C@H]1CC(C)(C)[C@]2(O)CCc3c(cc(O)c(C=O)c3C)[C@@]2(C)[C@H]1OC(C)=O [NORCAESALPININ C]	5
COC(=O)[C@@H]1c2ccoc2C[C@H]2[C@H]1[C@@H](OC(C)=O)C[C@@]1(O)C(C)(C)CC[C@H](OC(C)=O)[C@]21C [ACETOXYBONDUCELLPIN C]	0.6
